Screening data: PubChem, The Scripps Research Institute Molecular Screening Center
Rows were chosen to be rich in hits. Some 3.1% of all compounds tested hit in one or more screens of this group.
CHO parental Ca – counter-screen: ATP calcium response change in parental CHO cells | parental CHO-K1, ATP-induced calcium, Fluo-8 fluorescence | AID 463079 | inhibition, % at 5.6 µM | hit rate 0.63% among 330,000;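 active = inhibition above that plate's mean sample inhibition plus 3 SD, cut at about 26% in these data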;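 note: 0% = ATP-challenged DMSO wells and 100% = DMSO wells without ATP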
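Test system: untransfected parental CHO cell line. Compound: one dose, 5.6 µM nominal. Detection: intracellular calcium via Fluo-8 no-wash fluorescent dye. Measure: % inhibition. Benchmarks: ATP-challenged DMSO wells low, unchallenged DMSO wells high.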
GalR3 antag – human GalR3 antagonism. HEK293 GalR3-CNG cAMP membrane potential fluorescence; galR3 body fused to GalR1 C-terminus. hit rate 0.44% among 360,000. inhibition, % at 3 µM;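 active = inhibition above the screen-wide average plus 3 SD, cut at about 13% in these data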;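 note: forskolin and galanin both at EC90 stimulate the cells; cAMP rise reported by CNG channel membrane potential dye signal; 0% = forskolin plus galanin with DMSO and 100% = forskolin alone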
Target sequence (O60755 1-299 limits assumed): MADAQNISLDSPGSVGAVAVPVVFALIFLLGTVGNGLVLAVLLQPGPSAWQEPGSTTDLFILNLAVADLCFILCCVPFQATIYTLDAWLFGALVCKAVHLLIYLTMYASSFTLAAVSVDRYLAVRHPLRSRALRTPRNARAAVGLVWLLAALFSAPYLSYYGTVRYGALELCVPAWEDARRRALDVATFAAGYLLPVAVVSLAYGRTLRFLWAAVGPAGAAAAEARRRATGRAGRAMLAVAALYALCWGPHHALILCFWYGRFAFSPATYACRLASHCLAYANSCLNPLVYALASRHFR
OX1R antag-1 – human HCRTR1 antagonism | hit rate 0.43% among 330,000 | CHO/OX1R cells, Fluo-8 calcium fluorescence, orexin A | O43613 | AID 434989 | inhibition, % at 5 µM;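 active = inhibition above its plate's threshold, mean inhibition of all tested compounds on the plate plus 3 SD, cut at about 37% in these data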;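 note: 0% = orexin A challenge wells and 100% = SB-334867-A antagonist wells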
Target sequence (O43613 whole entry, looked up): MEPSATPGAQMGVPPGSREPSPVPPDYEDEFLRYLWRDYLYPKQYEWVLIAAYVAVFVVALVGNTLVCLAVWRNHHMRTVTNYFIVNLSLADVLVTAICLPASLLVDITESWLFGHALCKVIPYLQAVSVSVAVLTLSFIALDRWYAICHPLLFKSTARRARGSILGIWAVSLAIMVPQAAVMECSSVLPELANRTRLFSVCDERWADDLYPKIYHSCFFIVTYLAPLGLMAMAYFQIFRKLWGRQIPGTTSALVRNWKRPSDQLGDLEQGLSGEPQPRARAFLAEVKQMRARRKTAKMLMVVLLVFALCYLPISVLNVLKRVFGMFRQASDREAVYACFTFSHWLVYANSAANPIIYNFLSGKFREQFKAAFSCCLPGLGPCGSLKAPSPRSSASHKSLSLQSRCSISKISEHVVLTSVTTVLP
GPR7 antag – antagonists of human GPR7 (neuropeptides B/W receptor 1) | P48145 | GPR7-expressing cells, fluorescence antagonist assay | inhibition, % at 4.4 µM | hit rate 1.1% among 290,000 | AID 1861; in the data active = inhibition above about 16%, passing the limit was not always enough;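 note: cells stimulated with the agonist NPW; 0% = agonist with vehicle and 100% = vehicle without agonist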
OX1R antag-2 – OX1R (human) antagonism | O43613 | OX1R-expressing cells, FRET antagonist read-out | inhibition, % at 6.6 µM | hit rate 1.8% among 330,000 | AID 485270; in the data active = inhibition mostly above about 38%, no sharp cut-off; inactive = mostly below about 40%;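 note: 0% = agonist challenge alone and 100% = reference antagonist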
The depositor's hits bear a star; / = not tested or not shown.

SMILES | CHO parental Ca | GalR3 antag | OX1R antag-1 | GPR7 antag | OX1R antag-2
O=C(OCC(=O)N1CCN(S(=O)(=O)c2ccc(Cl)cc2)CC1)C1CC1 | -3.8 | 1.6 | -0.5 | / | 4.2
CSCCC(NC(=O)c1ccccc1Cl)C(=O)NNC(=O)c1ccncc1 (stereo not given) | -8.0 | -6.8 | -12.7 | / | 22.3
COC(=O)/C(=C(/F)Sc1cc(C)c(O)c(C)c1)C(F)(F)F | 33.0* | / | 13.2 | 3.7 | 17.6
COc1ccc(Nc2ncnc3ccc([N+](=O)[O-])cc23)c(OC)c1 | -4.9 | -1.4 | -8.0 | 1.1 | 66.5*
O=C(COC(=O)c1ccc(Cl)c(S(=O)(=O)N2CCCCCC2)c1)NCc1ccccc1 | / | -6.0 | / | / | /
COc1ccc(OC)c(NS(=O)(=O)c2ccc(Cl)nc2)c1 | -10.2 | -11.3 | -26.1 | -5.0 | 9.7
COc1ccc(C(=O)N2CCN(c3ccc(C)c(C)c3)CC2)cc1OC | -17.4 | -0.4 | -23.4 | 20.3* | 14.3
C=CCNC(=O)NC(=O)c1csc([N+](=O)[O-])c1 | 4.1 | -1.8 | -17.6 | 0.3 | 46.3*
Cc1ccc2nc3c(cc(C(N)=S)c(=N)n3CCCOC(C)C)c(=O)n2c1 | -34.3 | -5.3 | -32.3 | -8.1 | 47.0*
CCCCn1c(N)c(N(CC(C)C)C(=O)Cc2ccc3c(c2)OCCO3)c(=O)[nH]c1=O | -11.6 | -1.6 | -6.1 | / | 15.1
O=C(COC(=O)/C=C/c1cccc(F)c1)NC1CCCCCC1 | -1.9 | -6.0 | 5.3 | / | 6.4
O=[N+]([O-])c1cccc(C2NCC(c3ccccc3Cl)c3c2[nH]c2ccccc32)c1 (stereo not given) | 50.1* | -6.3 | 53.1* | 13.3 | 18.3
O=C(Cc1csc(NC(=O)Nc2ccc(Cl)cc2)n1)NC1CCCC1 | 34.9* | -4.8 | 14.2 | / | 16.0
COC(=O)CCSc1cc(NCCOC(C)=O)c([N+](=O)[O-])c2nonc12 | 2.5 | 9.3 | -4.8 | -2.0 | 52.9*
COc1ccc(CCNC(=O)CCNS(=O)(=O)c2cccc3nsnc23)cc1OC | -18.1 | 2.0 | -16.2 | -6.3 | 61.1*
Cc1ccc(SCCNC(=O)c2ccc(C)c(S(=O)(=O)Nc3ccccc3C)c2)cc1 | 8.2 | -3.4 | 20.5 | -11.0 | 48.1*
CC(=O)c1sc(NC(=O)c2cc(-c3ccccc3)nn2-c2ccccc2)nc1C | -17.9 | -2.6 | -5.1 | 3.3 | 65.7*
CCOC(=O)C1CCCN(C(=O)c2sc3nc(C)nc(N(CC)CC)c3c2C)C1 (stereo not given) | -15.8 | -8.0 | -35.3 | 0.0 | 12.7
O=C(O)CCSc1nc2ccccc2s1 | -6.5 | -5.9 | -6.1 | 8.5 | 6.3
Cc1cccc(C(=O)NC(=S)NNC(=O)c2cccs2)c1 | -8.1 | -3.8 | -4.3 | -7.6 | 5.1
Cc1ccc2nc3c(cc(C#N)c(=N)n3CCCN3CCOCC3)c(=O)n2c1 | / | / | / | -11.8 | /
Cc1cc(C)c(S(=O)(=O)c2ccccc2C)c(Cl)n1 | -5.3 | -5.2 | -23.0 | -2.7 | 6.6
CN(CCc1ccccn1)c1ccccc1 | / | -5.7 | / | / | /
COc1ccccc1OCC(O)Cn1c(=N)n(CCN2CCCCC2)c2ccccc21 (stereo not given) | -11.8 | -8.9 | -9.4 | 24.8* | 13.5
COC(=O)c1sccc1NC(=O)c1ccc(C)s1 | -31.2 | 4.6 | -3.7 | -0.9 | 56.5*
SMILES | CHO parental Ca | GalR3 antag | OX1R antag-1 | GPR7 antag | OX1R antag-2
CCc1ccccc1NC(=O)CNCC(=O)Nc1ccccc1CC | -16.6 | -8.6 | -12.2 | 12.7 | -8.6
Cc1c(C(=O)Nc2ccccn2)oc2ccccc12 | -7.2 | -10.0 | 1.8 | -0.8 | 52.3*
Cc1ccc(Cl)cc1N1CCN(C(=O)c2cc3c(=O)[nH]c4ccccc4c3n2C)CC1 | 45.2* | 2.6 | 39.9 | -3.0 | 16.9
NN1C(=O)c2cccc3c(C(=O)O)ccc(c23)C1=O | -9.8 | 6.1 | -6.6 | -7.9 | 57.8*
O=[N+]([O-])c1c(Nc2ccccc2O)ccc2nonc12 | 2.0 | 6.9 | -20.2 | -18.5 | 58.5*
CCOC(=O)N1CCN(C(=O)CSc2ccc(-c3ccncc3)nn2)CC1 | -9.8 | -3.8 | -2.4 | -3.4 | 16.1
Cc1ccc(-n2nc3c(=O)n(CC(=O)NC4CCCCC4)nc(C)c3c2C)cc1 | -22.2 | 4.6 | -28.8 | 0.9 | 1.9
COc1ccc(-c2cc(C(=O)NCc3cccnc3)no2)cc1 | -14.6 | -7.5 | 6.2 | 18.0* | 4.2
Cc1ccc(CN(c2ccc(C(=O)Nc3ccc4c(c3)OCO4)cc2)S(C)(=O)=O)cc1 | -9.2 | -3.2 | -12.8 | 2.9 | -1.2
Cc1ccc(C2CC2c2n[nH]c(=S)n2-c2ccc(Cl)cc2)cc1 (stereo not given) | 85.7* | -4.4 | 35.3 | -6.8 | 9.7
CCN(C(=O)CC(C)C)c1nnc(Cn2nnc3ccccc32)s1 | -21.4 | -4.9 | -11.4 | 18.9 | 31.7
O=S(=O)(Nc1ccccc1)c1ccc(Oc2ncc(C(F)(F)F)cc2Cl)cc1 | 73.3* | -2.4 | 88.2* | -4.1 | 46.9*
Cc1ccc2[nH]c3c(NCc4ccco4)ncnc3c2c1 | -6.4 | -7.7 | -5.7 | -2.9 | 49.5*
COc1ccccc1C1OC2=C(Nc3ccc([N+](=O)[O-])cc3N2)C1=O (stereo not given) | -9.8 | -9.6 | -14.5 | 21.6 | 43.5*
Cc1ccc(S(=O)(=O)CCSc2n[nH]c(=O)n2-c2ccc3c(c2)OCCO3)cc1 | -11.5 | -2.8 | -15.9 | -15.2 | 8.1
CCN(Cc1nc2cc(Cl)ccc2c(=O)[nH]1)C(=O)c1ccc(C)c(NC(=O)c2ccco2)c1 | -29.3 | 1.3 | 24.7 | / | 76.4*
CCOc1ccc(-n2c(SCc3nc(-c4cccs4)no3)nnc2-c2ccncc2)cc1 | -22.1 | -3.4 | -41.2 | 17.9* | 10.3
Cc1cc(NC(=O)c2ccc3nccnc3c2)ccc1Br | -3.3 | -6.6 | 12.4 | / | 48.2*
O=C1C2C3C=CC(C3)C2C(=O)N1c1ccccc1OS(=O)(=O)c1ccccc1 (stereo not given) | -15.8 | -8.5 | 5.3 | -11.2 | 71.1*
COC(=O)C1=C(C)N(Cc2ccc(Cl)cc2)C(=S)NC1c1ccc(Br)cc1 (stereo not given) | / | -8.5 | / | / | /
Cc1ccc(CNC(=O)Cn2ccc3cc(S(=O)(=O)N4CCCCCC4)ccc32)cc1 | -9.0 | -5.6 | -18.4 | -16.8 | 11.8
COC(=O)C1=C(C)N(C)C(=NCc2ccccc2C(F)(F)F)NC1c1cccc(F)c1 (stereo not given) | / | -5.7 | / | / | /
O=C(NCC1CCN(C(=O)C(=O)c2cccs2)CC1)c1ccncc1 | / | -5.7 | / | / | /
Cc1occc(=O)c1OC(=O)Nc1ccc(Cl)c(Cl)c1 | 70.4* | 2.4 | 35.9 | 12.8 | 14.2
Cc1ccc(NC(=O)CN(C)C(=O)c2ccccc2Sc2ccccc2C#N)cc1 | -25.0 | -3.3 | -18.6 | / | 55.0*
CC(C)C[C@H](NC(=O)c1nc[nH]c1C(=O)NC1CCN(C(=O)OC(C)(C)C)CC1)C(=O)OCc1ccccc1 | 33.8* | -7.0 | -16.7 | -33.1 | 25.9
O=C(c1cc2cc([N+](=O)[O-])ccc2s1)N1CCOCC1 | -6.4 | -8.0 | -4.5 | 3.7 | 46.1*
C#CCN1C(=O)[C@]2(OCCC=C[C@H]2C)c2ccccc21 | / | 2.2 | / | / | /
